We go through 13 compounds from ChEMBL document CHEMBL1140219, “Activation of p16 gene silenced by DNA methylation in cancer cells by phosphoramidate derivatives of 2'-deoxyzebularine” (2008).

Assay [1] deals with T-24. The experiment in a line: Induction of p16 gene expression in human T24 cells at 1 uM after 8 days by real time PCR. It counts as functional, cell-based. In a few lines:
(§1)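 T24 or HCT15 cells were treated continuously for 8 days at 1, 10 or 100 μM, with or without 100 μM thymidine. Drug and medium were renewed every 2–3 days. T24 cells were grown in McCoy's 5A with 10% FCS. Total RNA (5 μg) was reverse transcribed with random primers. p16 mRNA was measured by real-time RT-PCR and normalized to GAPDH.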

Assay [2] has as its system T-24. Description: Induction of p16 gene expression in human T24 cells at 10 uM after 8 days by real time PCR. It counts as functional, cell-based. In short, it runs like this:
as §1

Assay [3] concerns T-24. The experiment in a line: Induction of p16 gene expression in human T24 cells at 100 uM after 8 days by real time PCR. The class given is functional, cell-based. In a few lines:
as §1

The test system of assay [4] is CFPAC-1. Description: Induction of p16 gene expression in human Cf-Pac-1 cells at 1 uM after 8 days by real time PCR. The class given is functional, cell-based. In a few lines: (§2)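 Cf-Pac-1 cells in IMDM/10% FCS were seeded 3×10^5/dish and treated continuously for 8 days from 24 hr after seeding. Medium and drug were refreshed every 2–3 days, with 100 μM thymidine, lower thymidine, or 100 μM uridine added. Total RNA (5 μg) was reverse transcribed with MMLV RT and random primers. p16 mRNA was measured by real-time RT-PCR and normalized to GAPDH.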

Assay [5] deals with CFPAC-1. The experiment in a line: Induction of p16 gene expression in human Cf-Pac-1 cells at 10 uM after 8 days by real time PCR. The class given is functional, cell-based. In short, it runs like this:
as §2

Assay [6] relates to CFPAC-1. The experiment in a line: Induction of p16 gene expression in human Cf-Pac-1 cells at 100 uM after 8 days by real time PCR. It counts as functional, cell-based. In short, it runs like this: as §2
In assay [7] the test system is CFPAC-1. Description: Induction of p16 gene expression in human Cf-Pac-1 cells after 8 days by real time PCR in presence of 1 to 2 mM thymidine. It counts as functional, cell-based.
Assay [8] relates to CFPAC-1. The experiment in a line: Induction of p16 gene expression in human Cf-Pac-1 cells at 10 uM by real time PCR in presence of […]. The class given is functional, cell-based. In short, it runs like this: as §2
The test system of assay [9] is T-24. The experiment in a line: Induction of p16 gene expression in human T24 cells after 8 days by real time PCR in presence of […]. The class given is functional, cell-based. In a few lines: as §1
Assay [10] has as its system CFPAC-1. Description: Cytotoxicity against human Cf-Pac-1 cells assessed as increase in cell population doubling time at 100 uM after 8 days in presence of 100 uM thymidine. It counts as functional. In short, it runs like this:
(§3)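 Cf-Pac-1 cells grown in IMDM with 10% heat-inactivated FCS at 37°C, 5% CO2. Seeded 3×10^5 cells/10cm dish and treated 24 hr later. Medium and drug were renewed every 2–3 days. Cells were counted by Coulter counter every 2–3 days, with two plates averaged. Population doublings = log(harvested/seeded)/log2. Result is % increase in doubling time over untreated cells.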

In assay [11] the test system is CFPAC-1. Description: Induction of hypomethylation at CPG-rich region of p16 in human Cf-Pac-1 cells at 10 uM after 8 days by quantitative Ms-SNuPE in presence of 100 uM thymidine. The class given is functional, cell-based. In short, it runs like this:
(§4)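 Cf-Pac-1 cells were treated with continuous redosing and received 100 μM thymidine. Genomic DNA (4 μg) was bisulfite-treated and then PCR-amplified: 94°C 3 min, then 40 cycles of 94°C/annealing/72°C, 45 s each. Annealing was 65°C for p16, 53°C for MAGEA1 and 58°C for D4Z4. Ms-SNuPE primer extension was 94°C 1 min, 50°C 30 s, 72°C 20 s.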

The test system of assay [12] is CFPAC-1. The experiment in a line: Induction of hypomethylation at CPG-poor promoter region of MAGEA1 gene in human Cf-Pac-1 cells at 10 uM after 8 days by quantitative Ms-SNuPE in presence of 100 uM thymidine. The class given is functional, cell-based. In a few lines:
as §4

The test system of assay [13] is CFPAC-1. Description: Induction of hypomethylation at repeat sequence D4Z4 in human Cf-Pac-1 cells at 10 uM after 8 days by quantitative Ms-SNuPE in presence of 100 uM thymidine. The class given is functional, cell-based. In short, it runs like this:
as §4

For assay [14], the system named is CFPAC-1. The experiment in a line: Induction of p16 gene expression in human Cf-Pac-1 cells at 100 uM by real time PCR in presence of […]. It counts as functional, cell-based. In a few lines:
as §2

Assay [15] has as its system CFPAC-1. The experiment in a line: Induction of hypomethylation at CPG-rich region of p16 in human Cf-Pac-1 cells at 100 uM after 8 days by quantitative Ms-SNuPE in presence of 100 uM thymidine. The class given is functional, cell-based. In a few lines:
as §4

The test system of assay [16] is CFPAC-1. Description: Induction of hypomethylation at CPG-poor promoter region of MAGEA1 gene in human Cf-Pac-1 cells at 100 uM after 8 days by quantitative Ms-SNuPE in presence of 100 uM thymidine. The class given is functional, cell-based. In short, it runs like this: as §4
Assay [17] relates to CFPAC-1. The experiment in a line: Induction of hypomethylation at repeat sequence D4Z4 in human Cf-Pac-1 cells at 100 uM after 8 days by quantitative Ms-SNuPE in presence of 100 uM thymidine. It counts as functional, cell-based. In a few lines:
as §4

Assay [18] concerns CFPAC-1. Description: Cytotoxicity against human Cf-Pac-1 cells assessed as increase in cell population doubling time at 10 uM after 8 days in presence of 100 uM thymidine. It counts as functional. In short, it runs like this:
as §3

Assay [19] concerns CFPAC-1. The experiment in a line: Cytotoxicity against human Cf-Pac-1 cells assessed as increase in cell population doubling time at 1 uM after 8 days in presence of 100 uM thymidine. It counts as functional. In a few lines:
as §3

For the next assay, the system named is HCT-15. The experiment in a line: Induction of p16 gene expression in human HCT15 cells at 100 uM after 8 days by real time PCR in presence of […] thymidine. It counts as functional, cell-based. In a few lines: as §1

Activity calls are given as the source filed them. The calls are words filed in the database; no cut-off is given here.

For the compound `C[C@H](NP(=O)(OC[C@H]1O[C@@H](n2cccnc2=O)[C@@H](F)[C@@H]1O)Oc1ccccc1)C(=O)OCc1ccccc1` (stereo partly specified), the outcome with T-24 [1], with T-24 [2], in the assay on T-24 [3], in the assay on CFPAC-1 [4], in the assay on CFPAC-1 [5] and with CFPAC-1 [6] was inactive. In the assay on CFPAC-1 [7], the outcome was inactive.
Consider `COC(=O)[C@H](C)NP(=O)(OC[C@H]1O[C@@H](n2cccnc2=O)[C@@H](F)[C@@H]1O)Oc1ccccc1` (stereo partly specified), for which the result in the assay on T-24 [1], in the assay on T-24 [2], with T-24 [3], in the assay on CFPAC-1 [4], in the assay with CFPAC-1 [5] and with CFPAC-1 [6] was inactive. Besides, the outcome with CFPAC-1 [7] was inactive.
In the case of `CCOC(=O)C(C)(C)NP(=O)(OC[C@H]1O[C@@H](n2cccnc2=O)C[C@@H]1OP(=O)(NC(C)(C)C(=O)OCC)Oc1cccc2ccccc12)Oc1cccc2ccccc12` (stereo partly specified), the outcome with T-24 [1], in the assay on T-24 [2], in the assay on T-24 [3], in the assay with CFPAC-1 [4], with CFPAC-1 [5] and in the assay with CFPAC-1 [6] was inactive. The result in the assay on T-24 [9] and with CFPAC-1 [7] was inactive. In addition, the result with CFPAC-1 [8], in the assay with CFPAC-1 [10], in the assay with CFPAC-1 [11], with CFPAC-1 [12] and in the assay on CFPAC-1 [13] was Active.
In the case of `COC(=O)[C@H](C)NP(=O)(OC[C@H]1O[C@@H](n2cccnc2=O)C[C@@H]1O)Oc1ccccc1` (stereo partly specified), the outcome in the assay with T-24 [1], with T-24 [2], in the assay with T-24 [3], in the assay with CFPAC-1 [4], in the assay on CFPAC-1 [5] and in the assay on CFPAC-1 [6] was inactive. In addition, the result in the assay with CFPAC-1 [7] was inactive.
Regarding `CCOC(=O)[C@H](C)NP(=O)(OC[C@H]1O[C@@H](n2cccnc2=O)C[C@@H]1O)Oc1ccc(Cl)cc1` (stereo partly specified), the outcome in the assay with T-24 [1], in the assay on T-24 [2], with T-24 [3], in the assay on CFPAC-1 [4], in the assay with CFPAC-1 [5] and in the assay on CFPAC-1 [6] was inactive. Also, the result in the assay with T-24 [9] and in the assay with CFPAC-1 [7] was inactive.
Consider `CC(C)(NP(=O)(OC[C@H]1O[C@@H](n2cccnc2=O)C[C@@H]1O)Oc1cccc2ccccc12)C(=O)OCc1ccccc1` (stereo partly specified), for which the outcome with T-24 [1], with T-24 [2], in the assay on T-24 [3], in the assay with CFPAC-1 [4], in the assay with CFPAC-1 [5] and in the assay with CFPAC-1 [6] was inactive. Further, the result in the assay with T-24 [9] and in the assay with CFPAC-1 [7] was inactive. The result in the assay on CFPAC-1 [14], in the assay on CFPAC-1 [8], in the assay with CFPAC-1 [15], with CFPAC-1 [16] and with CFPAC-1 [17] was Active. Moreover, the Activity in the assay on CFPAC-1 [10] came to 23%; in the assay on CFPAC-1 [18] it was 36%.
Take `CCOC(=O)[C@H](C)NP(=O)(OC[C@H]1O[C@@H](n2cccnc2=O)C[C@@H]1OP(=O)(N[C@@H](C)C(=O)OCC)Oc1ccc(Cl)cc1)Oc1ccc(Cl)cc1` (stereo partly specified): the outcome in the assay on T-24 [1], in the assay on T-24 [2], with T-24 [3], with CFPAC-1 [4], with CFPAC-1 [5] and in the assay on CFPAC-1 [6] was inactive. Also, the result in the assay on T-24 [9] and in the assay on CFPAC-1 [7] was inactive.
On to `Cc1cn([C@H]2C[C@H](O)[C@@H](CO)O2)c(=O)[nH]c1=O` [DOXRIBTIMINE], for which the Activity with CFPAC-1 [10] was found to be 0%.
As to `CC(C)(NP(=O)(OC[C@H]1O[C@@H](n2cccnc2=O)C[C@@H]1OP(=O)(NC(C)(C)C(=O)OCc1ccccc1)Oc1ccccc1)Oc1ccccc1)C(=O)OCc1ccccc1` (stereo partly specified), the outcome in the assay on T-24 [1], in the assay on T-24 [2], in the assay with T-24 [3], with CFPAC-1 [4], in the assay on CFPAC-1 [5] and in the assay on CFPAC-1 [6] was inactive. The outcome in the assay with T-24 [9] and in the assay with CFPAC-1 [7] was inactive.
In the case of `C[C@H](NP(=O)(OC[C@H]1O[C@@H](n2cccnc2=O)C[C@@H]1O)Oc1ccccc1)C(=O)OCc1ccccc1` (stereo partly specified), the outcome in the assay with T-24 [1], with T-24 [2], in the assay with T-24 [3], in the assay with CFPAC-1 [4], with CFPAC-1 [5] and in the assay on CFPAC-1 [6] was inactive. Further, in the assay with CFPAC-1 [7], the result was inactive.
For the compound `CCOC(=O)C(C)(C)NP(=O)(OC[C@H]1O[C@@H](n2cccnc2=O)C[C@@H]1O)Oc1cccc2ccccc12` (stereo partly specified), the outcome in the assay with T-24 [1], in the assay with T-24 [2], with T-24 [3], in the assay on CFPAC-1 [4], in the assay with CFPAC-1 [5] and in the assay on CFPAC-1 [6] was inactive. The outcome in the assay on T-24 [9] and in the assay with CFPAC-1 [7] was inactive. The result with CFPAC-1 [14], in the assay with CFPAC-1 [8], in the assay with CFPAC-1 [15], with CFPAC-1 [16] and with CFPAC-1 [17] was Active. In addition, the values for the Activity with CFPAC-1 [18] and with CFPAC-1 [19] were 81% and 58%, respectively.
Take `O=c1ncccn1[C@@H]1O[C@H](CO)[C@@H](O)[C@H]1O` [ZEBULARINE]: the outcome in the assay on HCT-15 was Active. The Activity in the assay with CFPAC-1 [10] is on record as 103%.
Turning to `CC(C)(NP(=O)(OC[C@H]1O[C@@H](n2cccnc2=O)C[C@@H]1O)Oc1ccccc1)C(=O)OCc1ccccc1` (stereo partly specified), the result in the assay with T-24 [1], with T-24 [2], with T-24 [3], with CFPAC-1 [4], with CFPAC-1 [5] and in the assay on CFPAC-1 [6] was inactive. Besides, the outcome in the assay with T-24 [9] and in the assay on CFPAC-1 [7] was inactive.
